Each block holds one compound with its values, some of them ahead of it. Active and inactive are the calls of the source. The rule behind the calls is not given here.
What was measured:
[1] = target: T1, Peroxisome proliferator-activated receptor gamma (Homo sapiens) (UniProt P37231); assay: Transactivation of GAL4 DBD-fused human PPARgamma LBD expressed in HEK293 cells at 10 uM after 24 hrs by luciferase reporter gene assay relative to pioglitazone; assay type: cell-based
T1 sequence (whole entry): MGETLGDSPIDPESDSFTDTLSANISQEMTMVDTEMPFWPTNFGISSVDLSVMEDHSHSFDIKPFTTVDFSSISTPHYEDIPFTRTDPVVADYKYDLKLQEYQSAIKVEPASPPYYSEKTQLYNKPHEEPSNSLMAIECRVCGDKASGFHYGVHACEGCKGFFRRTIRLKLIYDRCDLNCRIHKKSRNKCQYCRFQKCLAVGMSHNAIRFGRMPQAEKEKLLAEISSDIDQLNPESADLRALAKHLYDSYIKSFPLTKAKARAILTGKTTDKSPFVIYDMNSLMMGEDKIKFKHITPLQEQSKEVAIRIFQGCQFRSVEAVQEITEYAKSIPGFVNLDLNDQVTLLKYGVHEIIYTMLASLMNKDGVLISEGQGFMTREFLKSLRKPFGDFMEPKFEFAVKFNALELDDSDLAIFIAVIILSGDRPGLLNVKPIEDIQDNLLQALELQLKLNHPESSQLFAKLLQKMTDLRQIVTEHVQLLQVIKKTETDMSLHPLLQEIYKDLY
Summary of the method: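 HEK293(T) cells transiently co-transfected with a Gal4 DBD–human PPARγ LBD hybrid and a Gal4 UAS-driven Renilla luciferase reporter. […] Luciferase activity normalized to Renilla and expressed as fold induction over vehicle; triplicates, repeated at least three times.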

Rattus norvegicus [2] = assay: Antiinflammatory activity in rat acute inflammation model assessed as inhibition of formalin-induced paw edema at 5 mg/kg, po measured after 4 hrs relative to celecoxib; assay type: functional
Summary of the method: (§1)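 Adult female albino rats, 150-250 g, acclimatized 1 week. Compounds given orally at 5 mg/kg body weight; percentage edema inhibition measured after 4 h. Celecoxib and diclofenac sodium served as positive controls.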

Rattus norvegicus [3] = assay: Antiinflammatory activity in rat acute inflammation model assessed as inhibition of formalin-induced paw edema at 5 mg/kg, po measured after 4 hrs relative to control; assay type: functional; summary of the method: as §1
THP-1 [4] = assay: Inhibition of PMA-induced human THP1 monocytes differentiation in to macrophages assessed as macrophage metabolic activity up to 300 uM preincubated for 6 hrs before PMA stimulation; assay type: functional, cell-based
Summary of the method: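 THP-1 cells grown in RPMI-1640 with 10% FBS and seeded at 2×10^5 cells/ml. Drug concentrations applied for 6 h before differentiation with PMA 25 ng/ml for 24 h; wells washed 3x with PBS. Attached cells quantified by MTS viability readout, with a no-PMA blank, normalized to DMSO-pretreated PMA cells. Viability at each drug concentration checked separately over 30 h.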

Rattus norvegicus [5] = species: Rattus norvegicus; assay: Antidiabetic activity in Wistar rat hemi-diaphragm at 2 mg assessed as increase in glucose uptake in absence of insulin by GOD/POD enzymatic method; assay type: functional, tissue-based
Summary of the method: (§2)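 Wistar rats (150-250 g), fasted overnight, euthanized under ether; diaphragms removed and halved, each half weighed. Glucose in the working solution measured before and after incubation, and uptake taken as initial minus final content at 2 mg drug; expressed as mg/dl/45 min, mean ± SEM.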

Rattus norvegicus [6] = species: Rattus norvegicus; assay: Antidiabetic activity in Wistar rat hemi-diaphragm at 2 mg assessed as increase in insulin-induced glucose uptake by GOD/POD enzymatic method; assay type: functional, tissue-based; summary of the method: as §2
[7] = target: T2, Prostaglandin G/H synthase 1 (Ovis aries, UniProt P05979); assay: Inhibition of ovine COX1 catalytic activity using arachidonic acid as substrate pre-incubated for 10 mins followed by substrate addition and measured after 2 mins by ELISA method
T2 sequence (P05979 whole entry): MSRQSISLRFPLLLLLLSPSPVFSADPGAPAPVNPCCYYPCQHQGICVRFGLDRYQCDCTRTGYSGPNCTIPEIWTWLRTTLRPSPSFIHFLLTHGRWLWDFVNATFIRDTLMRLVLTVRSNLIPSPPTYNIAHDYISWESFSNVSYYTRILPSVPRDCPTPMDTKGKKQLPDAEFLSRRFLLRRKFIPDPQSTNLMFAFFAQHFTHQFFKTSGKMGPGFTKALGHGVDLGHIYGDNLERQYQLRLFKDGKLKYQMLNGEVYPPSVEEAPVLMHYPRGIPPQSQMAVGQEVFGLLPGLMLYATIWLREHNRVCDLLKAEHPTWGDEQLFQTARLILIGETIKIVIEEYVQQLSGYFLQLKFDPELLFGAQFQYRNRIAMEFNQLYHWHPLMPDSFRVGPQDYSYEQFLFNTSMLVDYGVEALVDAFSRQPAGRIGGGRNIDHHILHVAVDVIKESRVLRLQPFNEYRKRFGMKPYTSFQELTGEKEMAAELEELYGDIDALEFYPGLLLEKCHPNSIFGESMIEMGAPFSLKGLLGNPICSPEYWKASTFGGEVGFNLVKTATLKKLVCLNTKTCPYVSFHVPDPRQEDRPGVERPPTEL

[8] = Inhibition of soya bean 15-LOX by colorimetric lipoxygenase inhibitor screening assay kit method; design: species or system Glycine max
Summary of the method: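 Soybean 15-LOX activity measured with a colorimetric lipoxygenase inhibitor screening kit per the kit instructions.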

THP-1 [9] = assay: Inhibition of PMA-induced human THP1 monocytes differentiation in to macrophages assessed as macrophage metabolic activity preincubated for 6 hrs before PMA stimulation

Activity [1]: 25 to 45%
SMILES: COc1ccc(-n2cc(COc3ccc(/C=C4\SC(=O)NC4=O)cc3)nn2)cc1

SMILES: O=C(O)Cc1ccccc1Nc1c(Cl)cccc1Cl [DICLOFENAC SODIUM]
inhibition in vivo at 5 mg/kg (Rattus norvegicus [2]): 205%
inhibition in vivo at 5 mg/kg (Rattus norvegicus [3]): 52.1%

SMILES: CCc1ccc(CCOc2ccc(CC3SC(=O)NC3=O)cc2)nc1 (centres undefined)
inhibition (THP-1 [4]): inactive
Activity (Rattus norvegicus [5]): Active
Activity (Rattus norvegicus [6]): Active

IC50 [7]: 14.9 µM
IC50 [8]: 4.34 µM
SMILES: O=C1NC(=S)S/C1=C\c1ccc(OCc2cn(CC(=O)c3ccc(Br)cc3)nn2)cc1
Activity (Rattus norvegicus [5]): Active
Activity (Rattus norvegicus [6]): Active

Activity [1]: 25 to 45%
SMILES: C#CCOc1ccc(/C=C2\SC(=S)NC2=O)cc1

IC50 [7]: 12.4 µM
IC50 [8]: 4.22 µM
SMILES: O=C1NC(=S)S/C1=C\c1ccc(OCc2cn(CC(=O)c3ccc(Cl)cc3)nn2)cc1

SMILES: Cc1ccc(-c2cc(C(F)(F)F)nn2-c2ccc(S(N)(=O)=O)cc2)cc1 [CELECOXIB]
inhibition in vivo at 5 mg/kg (Rattus norvegicus [3]): 36.8%

IC50 [7]: 13.6 µM
IC50 [8]: 4.97 µM
SMILES: O=C1NC(=O)/C(=C/c2ccc(OCc3cn(CC(=O)c4ccc(Br)cc4)nn3)cc2)S1
Activity (Rattus norvegicus [5]): Active
Activity (Rattus norvegicus [6]): Active

Activity [1]: 25 to 45%
SMILES: O=C1NC(=O)/C(=C/c2ccc(OCc3cn(Cc4ccc(Br)cc4)nn3)cc2)S1

IC50 [7]: 10.9 µM
SMILES: O=C1NC(=O)/C(=C/c2ccc(OCc3cn(CC(=O)c4ccc(Cl)cc4)nn3)cc2)S1

IC50 [8]: 10.2 µM
SMILES: CC(Cc1ccc(O)c(O)c1)C(C)Cc1ccc(O)c(O)c1 (centres undefined) [NORDIHYDROGUAIARETIC ACID]

SMILES: O=c1c(O)c(-c2ccc(O)c(O)c2)oc2cc(O)cc(O)c12 [QUERCETIN]
IC50 [8]: 3.27 µM

IC50 (THP-1 [9]): 143 µM
SMILES: O=C(O)Cc1ccccc1Nc1c(Cl)cccc1Cl [DICLOFENAC]

Activity [1]: 25 to 45%
SMILES: O=C1NC(=O)/C(=C/c2ccc(OCc3cn(-c4ccc(Br)cc4)nn3)cc2)S1
